The source of these data is ChEMBL document CHEMBL4041468, “Effects of Koumine on Adjuvant- and Collagen-Induced Arthritis in Rats” (J Nat Prod, 2016).

Activity calls are given as the source filed them.

Test [1] deals with Rattus norvegicus. Briefly: Antiarthritic activity in Wistar rat type-2 collagen-induced arthritis model assessed as reduction in cartilage degeneration in joints at 15 mg/kg, ig via gavage administered 10 consecutive days starting from day 20 post type-2 collagen injection by hematoxylin and eosin staining based light microscopy. Format: functional, organism-based. The method, boiled down:
(§1)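 CIA in male Wistar rats (chicken CII emulsion, two intradermal injections 7 d apart); daily gavage for 10 d from day 20. After treatment, hind limbs X-rayed. Left hind paw joints fixed in 10% formalin, decalcified in 10% EDTA for 28 d at 4 °C, paraffin-embedded, sectioned at 5 μm, H&E-stained and examined by light microscopy at 100×.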

Test [2] relates to Rattus norvegicus. Briefly: Antiarthritic activity in Lewis rat Freund's adjuvant-induced arthritis model assessed as reduction in arthritis index score at 15 mg/kg, ig administered through gavage pretreated for 1 hr followed by adjuvant challenge subsequent treatment for 9 days measured alternate days up to 24 days post dose. It counts as functional, organism-based. The method, boiled down:
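Female Lewis rats (8 weeks old) given a single intradermal injection of 0.1 mL CFA (heat-killed M. tuberculosis in paraffin oil) into the right hind paw. Gavage dosing in sterile saline 1 h before induction and daily for 9 d. Arthritis index scored (the paper reports the 18 d reading). n = 10 per group; Kruskal−Wallis with Dunn's test.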

Test [3] relates to Rattus norvegicus. Briefly: Antiarthritic activity in Wistar rat type-2 collagen-induced arthritis model assessed as reduction in joint tissue IL-1beta level at 15 mg/kg, ig via gavage administered 10 consecutive days starting from day 20 post type-2 collagen injection by ELISA method. Format: functional, organism-based. In short, it runs like this: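 CIA Wistar rats dosed by gavage daily for 10 d from day 20 post first CII injection. Trunk blood serum stored at −70 °C. Right hind paw joint tissue homogenized at 200 mg/mL in PBS with 50 U/mL aprotinin, then centrifuged at 3000 rpm for 20 min at 4 °C. IL-1β and TNF-α quantified by ELISA kits in serum and supernatant. n = 10; one-way ANOVA with SNK.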

The test system of test [4] is Rattus norvegicus. The test is described as follows: Antiarthritic activity in Wistar rat type-2 collagen-induced arthritis model assessed as reduction in bone degeneration at 15 mg/kg, ig via gavage administered 10 consecutive days starting from day 20 post type-2 collagen injection by hematoxylin and eosin staining based light microscopy. It counts as functional, organism-based. The method, boiled down:
as §1

Test [5] relates to Rattus norvegicus. Briefly: Antiarthritic activity in Lewis rat Freund's adjuvant-induced arthritis model assessed as reduction in mechanical allodynia in contralateral hind paw at 0.6 to 15 mg/kg, ig administered through gavage pretreated for 1 hr followed by adjuvant challenge and subsequent treatment for 9 days measured alternate days up to 24 days post dose. It counts as functional, organism-based. The method, boiled down: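 Lewis rats with CFA-induced arthritis (0.1 mL intradermal, right hind paw), gavaged 1 h before induction and daily for 9 d. Mechanical withdrawal threshold measured 1 h after dosing. Rats habituated 30 min in individual cubicles; von Frey filament applied upward to the centre of each hind paw until withdrawal, maximum 55 g. Repeated twice at 10 min intervals; ipsilateral and contralateral paws recorded separately. n = 10; two-way ANOVA.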

Test [6] relates to Rattus norvegicus. Briefly: Antiarthritic activity in Wistar rat type-2 collagen-induced arthritis model assessed as reduction in arthritis index score administered as ig via gavage for 10 consecutive days starting from day 20 post type-2 collagen injection. It counts as functional. The method, boiled down:
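Male Wistar rats (7 weeks old) immunized with chicken CII in CFA/IFA, two intradermal 0.3 mL injections 7 d apart. Oral gavage in saline for 10 consecutive days starting day 20. Evaluation at baseline, predosing, and on alternate days thereafter: arthritis score; plethysmometer volume averaged over both hind paws; von Frey threshold 1 h post-dose (max 55 g, two repeats 10 min apart). n = 10.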

Test [7] has as its system Rattus norvegicus. Briefly: Antiarthritic activity in Wistar rat type-2 collagen-induced arthritis model assessed as reduction in cartilage space narrowing at 0.6 to 15 mg/kg, ig via gavage administered 10 consecutive days starting from day 20 post type-2 collagen injection by X-ray method. Format: functional, organism-based. The method, boiled down: as §1
For test [8], the system named is Rattus norvegicus. Briefly: Antiarthritic activity in Lewis rat Freund's adjuvant-induced arthritis model assessed as change in liver weight at 0.6 to 15 mg/kg, ig administered through gavage pretreated for 1 hr followed by adjuvant challenge subsequent treatment for 9 days measured alternate days up to 24 days post dose. It counts as functional, organism-based. In short, it runs like this: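 Female Lewis rats (8 weeks old, 120−140 g) given a single intradermal injection of 0.1 mL CFA (10 mg heat-killed M. tuberculosis per 1 mL paraffin oil) into the right hind paw. Oral gavage in sterile saline 1 h before induction, then daily for the next 9 d. Sacrifice by exsanguination under deep anesthesia 24 d after adjuvant. Spleen, liver and thymus weighed and corrected for body weight (g/100 g). n = 10; one-way ANOVA with Student−Newman−Keuls.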

The test system of test [9] is Rattus norvegicus. Briefly: Antiarthritic activity in Wistar rat type-2 collagen-induced arthritis model assessed as reduction in IL-1beta mRNA expression at 15 mg/kg, ig via gavage administered 10 consecutive days starting from day 20 post type-2 collagen injection by qPCR analysis. It counts as functional, organism-based. In short, it runs like this:
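Male Wistar rats (7 weeks old) given chicken CII (2 mg/mL in 0.1 M acetic acid) emulsified 1:1 in BCG/IFA adjuvant, two intradermal 0.3 mL injections 7 d apart. Gavage in saline daily for 10 d from day 20. Total RNA from ankle synovial tissue homogenate, reverse transcribed, qPCR in triplicate. Fold change vs blank control by 2−ΔΔCt.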
A general note: In qPCR the cycle at which signal appears reflects the starting amount.

On to `C=C[C@@]12CN(C)[C@H]3C[C@]14C(=Nc1ccccc14)[C@H]1C[C@@H]2[C@@H]3CO1`, for which the outcome in test [1], in [2], in [3], in test [4], in test [7] and in test [8] was Active. The outcome in [9] was Active. The result in test [5] was inactive. Also, in [6], the Activity entry is “Dose-dependent effect”.
